Laboratory results from ChEMBL document CHEMBL3856229, “Hybrid Antibiotic Overcomes Resistance in P. aeruginosa by Enhancing Outer Membrane Penetration and Reducing Efflux” (J Med Chem, 2016).

What was measured:
Acinetobacter baumannii = assay: Antibacterial activity against Acinetobacter baumannii isolate CAN-ICU 63169 after 24 hrs by microtitre broth dilution method; type: functional; conditions: isolate CAN-ICU 63169, 24 h
Pseudomonas aeruginosa [1] = assay: Antibacterial activity against multidrug-resistant/tobramycin-susceptible Pseudomonas aeruginosa isolate 86141; type: functional
Pseudomonas aeruginosa [2] = assay: Antibacterial activity against multidrug-resistant/tobramycin-susceptible Pseudomonas aeruginosa isolate 92014; type: functional
Pseudomonas aeruginosa [3] = assay: Antibacterial activity against multidrug-resistant/tobramycin-susceptible Pseudomonas aeruginosa isolate 108590; type: functional
Escherichia coli = assay: Antibacterial activity against of wild-type Escherichia coli isolate 79768; type: functional
Pseudomonas aeruginosa [4] = assay: Antibacterial activity against Pseudomonas aeruginosa PAO1 assessed as fractional inhibitory concentration index after 18 hrs in presence of tobramycin by checkerboard method; type: functional
Procedure, shortened: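 Checkerboard combinations of the hybrid with each partner antibiotic were tested against P. aeruginosa PAO1. Interaction is expressed as the fractional inhibitory concentration (FIC) index: ≤0.5 means synergy, 1–2 no interaction, ≥4 antagonism.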

Pseudomonas aeruginosa [5] = assay: Potentiation of ciprofloxacin induced antibacterial activity against multidrug/extremely drug-resistant Pseudomonas aeruginosa isolate PA260-97103 assessed as ciprofloxacin MIC at <= […] ug/ml (reference value: […] to […] ug/ml); type: functional
Pseudomonas aeruginosa [6] = assay: Potentiation of ciprofloxacin induced antibacterial activity against multidrug/extremely drug-resistant Pseudomonas aeruginosa isolate PA264-104354 assessed as ciprofloxacin MIC at <= […] ug/ml (reference value: […] to […] ug/ml); type: functional
Pseudomonas aeruginosa [7] = assay: Antibacterial activity against multidrug/extremely drug-resistant Pseudomonas aeruginosa isolate PA259-96918 in presence of <= 4 ug/ml of ciprofloxacin (reference value: 2 ug/ml); type: functional
[8] = Inhibition of circular DNA translation in Escherichia coli S30 extract after 60 mins by luciferase reporter gene assay
Procedure, shortened: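 Translation was run in an E. coli S30 extract with a luciferase read-out. Luminescence is expressed as a percentage of the no-antibiotic control, taken as 100%.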

COc1c(N2C[C@@H]3CCCN(CCCCCCCCCCCCO[C@@H]4[C@@H](O[C@H]5O[C@H](CO)[C@@H](O)[C@H](N)[C@H]5O)[C@H](N)C[C@H](N)[C@H]4O[C@H]4O[C@H](CN)[C@@H](O)C[C@H]4N)[C@@H]3C2)c(F)cc2c(=O)c(C(=O)O)cn(C3CC3)c12.Cl.Cl.Cl.Cl.Cl showed an MIC (Acinetobacter baumannii) of 16 µg/mL, an MIC (Pseudomonas aeruginosa [1]) of 4 µg/mL and an MIC (Pseudomonas aeruginosa [2]) of 4 µg/mL. For the same compound, the MIC (Pseudomonas aeruginosa [3]) was 2 µg/mL, the MIC (Escherichia coli) was ≤ 2 µg/mL and the “fractional inhibitory concentration index (FICI)” value (Pseudomonas aeruginosa [4]) was >2. For the same compound, the MIC (Pseudomonas aeruginosa [5]) was 1 µg/mL, the MIC (Pseudomonas aeruginosa [6]) was 1 µg/mL and the MIC (Pseudomonas aeruginosa [7]) was < 0.5 µg/mL. It also gave an IC50 [8] of 4.7 µM.
